Data published in publication PMC9476207 (ACS Omega, 2022).

Experiments:
Test in all cases: NCI-60 single-dose antiproliferative screen
Assay type in all cases: cell-based
RXF 393 = conditions: Homo sapiens, RXF 393, 48 h, read-out: growth percent
In short: (§1)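 NCI-60 protocol. Lines were grown in RPMI 1640 with 5% FBS and 2 mM L-glutamine, plated and incubated 24 h at 37 °C; time-zero plates were TCA-fixed. The test compound was dissolved in DMSO, diluted in medium with 50 μg/mL gentamicin and given once at a final 10^-5 M (DMSO control) for 48 h. Cells were fixed with cold TCA (1 h, 4 °C) and stained with 0.4% SRB in 1% acetic acid for 10 min. Dye was dissolved in 10 mM Trizma base and read at 515 nm. Growth percent was calculated from time-zero, test and control ODs.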

SN12C = conditions: Homo sapiens, 48 h, read-out: growth percent
In short: (§2)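 Cells grown in RPMI 1640 with 5% FBS and 2 mM L-glutamine, plated and held 24 h at 37 °C; time-zero plates TCA-fixed. DMSO stocks were diluted in gentamicin-containing medium to a final 10^-5 M, with a DMSO-only control. Exposure 48 h, 5% CO2. Adherent cells TCA-fixed 1 h at 4 °C, stained with 0.4% SRB, solubilised in 10 mM Trizma base, read at 515 nm. Growth percent derived from ODtzero, ODtest and ODctrl.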

SK-MEL-2 = conditions: Homo sapiens, SK-MEL-2, 48 h, read-out: growth percent
In short: as §2

U251 = conditions: Homo sapiens, U-251, 48 h, read-out: growth percent
In short: as §2

NCI-H460 = conditions: Homo sapiens, NCI-H460, 48 h, read-out: growth percent
In short: as §1

MDA-MB-231 ATCC = conditions: Homo sapiens, MDA-MB-231, 48 h, read-out: growth percent
In short: as §1

LOX IMVI = conditions: Homo sapiens, 48 h, read-out: growth percent
In short: as §1

SF-295 = conditions: Homo sapiens, SF-295, 48 h, read-out: growth percent
In short: as §1

SK-OV-3 = conditions: Homo sapiens, SK-OV-3, 48 h, read-out: growth percent
In short: as §2

RPMI-8226 = conditions: Homo sapiens, RPMI-8226, 48 h, read-out: growth percent
In short: as §1

K-562 = conditions: Homo sapiens, K562, 48 h, read-out: growth percent
In short: as §1

HCT-15 = conditions: Homo sapiens, HCT-15, 48 h, read-out: growth percent
In short: as §1

CAKI-1 = conditions: Homo sapiens, CAKI-1, 48 h, read-out: growth percent
In short: as §1

MDA-MB-468 = conditions: Homo sapiens, MDA-MB-468, 48 h, read-out: growth percent
In short: as §1

OVCAR-3 = conditions: Homo sapiens, OVCAR-3, 48 h, read-out: growth percent
In short: as §1

NCI-H522 = conditions: Homo sapiens, NCI-H522, 48 h, read-out: growth percent
In short: as §1

SR = conditions: Homo sapiens, 48 h, read-out: growth percent
In short: as §2

SK-MEL-5 = conditions: Homo sapiens, SK-MEL-5, 48 h, read-out: growth percent
In short: as §2

HS 578T = conditions: Homo sapiens, 48 h, read-out: growth percent
In short: as §1

SW-620 = conditions: Homo sapiens, SW-620, 48 h, read-out: growth percent
In short: as §2

NCI-H322M = conditions: Homo sapiens, 48 h, read-out: growth percent
In short: as §1

HOP-92 = conditions: Homo sapiens, HOP-92, 48 h, read-out: growth percent
In short: as §1

MOLT-4 = conditions: Homo sapiens, MOLT-4, 48 h, read-out: growth percent
In short: as §1

OVCAR-5 = conditions: Homo sapiens, OVCAR-5, 48 h, read-out: growth percent
In short: as §1

UACC-62 = conditions: Homo sapiens, UACC-62, 48 h, read-out: growth percent
In short: as §2

UO-31 = conditions: Homo sapiens, UO-31, 48 h, read-out: growth percent
In short: as §2

SF-268 = conditions: Homo sapiens, SF-268, 48 h, read-out: growth percent
In short: as §1

SK-MEL-28 = conditions: Homo sapiens, SK-MEL-28, 48 h, read-out: growth percent
In short: as §2

MDA-MB-435 = conditions: Homo sapiens, MDA-MB-435, 48 h, read-out: growth percent
In short: as §1

A549/ATCC = conditions: Homo sapiens, A549, 48 h, read-out: growth percent
In short: as §1

HCC-2998 = conditions: Homo sapiens, HCC 2998, 48 h, read-out: growth percent
In short: as §1

HOP-62 = conditions: Homo sapiens, HOP-62, 48 h, read-out: growth percent
In short: as §1

OVCAR-4 = conditions: Homo sapiens, OVCAR-4, 48 h, read-out: growth percent
In short: as §1

NCI/ADR-RES = conditions: Homo sapiens, 48 h, read-out: growth percent
In short: as §1

MALME-3M = conditions: Homo sapiens, 48 h, read-out: growth percent
In short: as §1

KM12 = conditions: Homo sapiens, KM12, 48 h, read-out: growth percent
In short: as §1

Row | SMILES | activity at 10 µM (RXF 393) [%] | activity at 10 µM (SN12C) [%] | activity at 10 µM (SK-MEL-2) [%] | activity at 10 µM (U251) [%] | activity at 10 µM (NCI-H460) [%] | activity at 10 µM (MDA-MB-231 ATCC) [%] | activity at 10 µM (LOX IMVI) [%] | activity at 10 µM (SF-295) [%] | activity at 10 µM (SK-OV-3) [%] | activity at 10 µM (RPMI-8226) [%] | activity at 10 µM (K-562) [%] | activity at 10 µM (HCT-15) [%] | activity at 10 µM (CAKI-1) [%] | activity at 10 µM (MDA-MB-468) [%] | activity at 10 µM (OVCAR-3) [%] | activity at 10 µM (NCI-H522) [%] | activity at 10 µM (SR) [%] | activity at 10 µM (SK-MEL-5) [%] | activity at 10 µM (HS 578T) [%] | activity at 10 µM (SW-620) [%] | also measured
1 | COc1cc(CNC(=O)CCCC/C=C/C(C)C)ccc1OCc1cn(-c2cccc(Cl)c2)nn1 [14b, (E)-N-(4-((1-(3-Chlorophenyl)-1H-1,2,3-triazol-4-yl)methoxy)-3-methoxybenzyl)-8-methylnon-6-enamide] | 91 | 84.2 | 86.7 | 69.1 | 84.1 | 64.8 | 89.4 | 90.5 | 78.8 | 86.3 | 84.9 | 91.3 | 79.6 | 74.7 | 84.4 | 69.2 | 85.6 | 91.2 | 74.8 | 92.8 | activity at 10 µM (NCI-H322M): 86.2%; activity at 10 µM (HOP-92): 62.4%; activity at 10 µM (MOLT-4): 92.8%; activity at 10 µM (OVCAR-5): 99.8%; activity at 10 µM (UACC-62): 75%; activity at 10 µM (UO-31): 72.2%; activity at 10 µM (SF-268): 82.5%; activity at 10 µM (SK-MEL-28): 106%; activity at 10 µM (MDA-MB-435): 98.6%; activity at 10 µM (A549/ATCC): 82.9%; activity at 10 µM (HCC-2998): 104%; activity at 10 µM (HOP-62): 71.5%; activity at 10 µM (OVCAR-4): 67.2%; activity at 10 µM (NCI/ADR-RES): 76.6%; activity at 10 µM (MALME-3M): 98.7%; activity at 10 µM (KM12): 98.6%
2 | COc1cc(CNC(=O)CCCC/C=C/C(C)C)ccc1OCc1cn(-c2cccc([N+](=O)[O-])c2)nn1 [14f, (E)-N-(3-Methoxy-4-((1-(3-nitrophenyl)-1H-1,2,3-triazol-4-yl)methoxy)benzyl)-8-methylnon-6-enamide] | 92.7 | 89.5 | 88.4 | 85.3 | 91.8 | 88.4 | 92.9 | 104 | 93.5 | 65.9 | 81.5 | 77.9 | 81.7 | 72.3 | 105 | 82.6 | 78.4 | 93.2 | 90.8 | 97.4 | activity at 10 µM (NCI-H322M): 94.1%; activity at 10 µM (HOP-92): 70.4%; activity at 10 µM (MOLT-4): 86.6%; activity at 10 µM (OVCAR-5): 107%; activity at 10 µM (UACC-62): 70%; activity at 10 µM (UO-31): 74.7%; activity at 10 µM (SF-268): 92.2%; activity at 10 µM (SK-MEL-28): 106%; activity at 10 µM (MDA-MB-435): 101%; activity at 10 µM (A549/ATCC): 92%; activity at 10 µM (HCC-2998): 101%; activity at 10 µM (HOP-62): 97.4%; activity at 10 µM (OVCAR-4): 94.2%; activity at 10 µM (NCI/ADR-RES): 81.8%; activity at 10 µM (MALME-3M): 103%; activity at 10 µM (KM12): 91.2%
3 | COc1cc(CNC(=O)CCCC/C=C/C(C)C)ccc1OCc1cn(-c2ccc([N+](=O)[O-])cc2)nn1 [14e, (E)-N-(3-Methoxy-4-((1-(4-nitrophenyl)-1H-1,2,3-triazol-4-yl)methoxy)benzyl)-8methylnon-6-enamide] | 99.7 | 91.7 | 92 | 86.4 | 99.8 | 75.3 | 89.5 | 89 | 76.7 | 61.8 | 74.5 | 96.2 | 90.7 | 77.4 | 92.7 | 78.2 | 62.2 | 76.1 | 95.8 | 99.8 | activity at 10 µM (NCI-H322M): 97.9%; activity at 10 µM (HOP-92): 90.3%; activity at 10 µM (MOLT-4): 79.3%; activity at 10 µM (OVCAR-5): 99.2%; activity at 10 µM (UACC-62): 69.3%; activity at 10 µM (UO-31): 60.6%; activity at 10 µM (SF-268): 86.1%; activity at 10 µM (SK-MEL-28): 102%; activity at 10 µM (MDA-MB-435): 99.7%; activity at 10 µM (A549/ATCC): 84.1%; activity at 10 µM (HCC-2998): 108%; activity at 10 µM (HOP-62): 80.9%; activity at 10 µM (OVCAR-4): 87.2%; activity at 10 µM (NCI/ADR-RES): 29%; activity at 10 µM (MALME-3M): 98.4%; activity at 10 µM (KM12): 90%
4 | COc1cc(CNC(=O)CCCC/C=C/C(C)C)ccc1OCc1cn(-c2ccc(Cl)c(Cl)c2)nn1 [14d, (E)-N-(4-((1-(3,4-Dichlorophenyl)-1H-1,2,3-triazol-4-yl)methoxy)-3-methoxybenzyl)-8-methylnon-6-enamide] | 101 | 113 | 108 | 91.9 | 101 | 87.3 | 87 | 94.6 | 97.2 | 78.1 | 77.1 | 93.6 | 58.3 | 71.6 | 92.4 | 69.3 | 78.9 | 81.6 | 84 | 96.1 | activity at 10 µM (NCI-H322M): 93.2%; activity at 10 µM (HOP-92): 78.7%; activity at 10 µM (MOLT-4): 86.4%; activity at 10 µM (OVCAR-5): 102%; activity at 10 µM (UACC-62): 75.6%; activity at 10 µM (UO-31): 103%; activity at 10 µM (SF-268): 93.3%; activity at 10 µM (SK-MEL-28): 104%; activity at 10 µM (MDA-MB-435): 94.2%; activity at 10 µM (A549/ATCC): 85.9%; activity at 10 µM (HCC-2998): 98.1%; activity at 10 µM (HOP-62): 90.4%; activity at 10 µM (OVCAR-4): 69.5%; activity at 10 µM (NCI/ADR-RES): 91.1%; activity at 10 µM (MALME-3M): 105%; activity at 10 µM (KM12): 100%
